From PubChem
UPR XBP1 act: adaptive UPR (XBP1) activation | CHO-XBP1 luciferase reporter, IRE1-XBP1 UPR activation, luminescence; percent of tunicamycin response, DMSO as zero | actives 0.33% (n = 330,000) | activation, % at 20 µM;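 active = versus positive control, 20 µM dose yields 30% or more activation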;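 note: 100% = tunicamycin at 10 µg/mL and 0% = DMSO only wells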
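Material: CHO-XBP1 cells stably carrying IRE1-XBP1-driven luciferase reporter | Medium: F12 with 10% serum | Compound dosing: 20 µM single concentration, DMSO 1% | Incubation: Overnight seeding at 37 °C, 6 h compound treatment at 37 °C | Detection: Steady-Glo luminescence read | Read-out basis: % activation of reporter signal versus tunicamycin and DMSO controls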
Jurkat NFkB inh: lowers PMA/ionomycin-induced NF-kB signal in Jurkat cells; inhibition, % at 4 µM; PMA/ionomycin-induced NF-kB luciferase reporter, luminescence; AID 435003; actives 0.53% (n = 330,000); in the data active = inhibition above about 50%
CHOP inhibitor: inhibitors of CHOP induction in ER stress response; CHO-K1 CHOP-promoter luciferase, tunicamycin-induced, 15-18 h; inhibition, % at 10 µM; actives 3.8% (n = 220,000); AID 2732;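 active = compounds that reduced the stress-induced luciferase reporter signal by more than about 70% of percent inhibition, limit read from the data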;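 note: 0% = tunicamycin plus vehicle and 100% = wells without tunicamycin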
CHOP UPR activ: apoptotic UPR (CHOP) activation; CHO-CHOP luciferase reporter, luminescence; percent of tunicamycin response over DMSO baseline; activation, % at 10 µM; actives 0.34% (n = 330,000);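 active = at 10 µM dose, activation of 40% or more, normalized to positive control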;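 note: 100% = tunicamycin at 10 µg/mL and 0% = DMSO alone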
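Assay system: CHO cells with stable CHOP pathway luciferase reporter; Buffer or medium: F12 plus 10% serum; Times: 16-18 h cell attachment, then 6 h compound exposure, 37 °C; Signal: luciferase luminescence; Read-out basis: percent activation relative to tunicamycin control; Control set: tunicamycin high control, DMSO low control.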
697 NFkB inh: inhibitors of the PMA/ionomycin-induced NF-kB reporter in 697 B cells. inhibition, % at 4 µM. 697 B-cell NF-kB luciferase reporter, 16 h. actives 0.33% (n = 330,000). AID 435022; in the data active = inhibition above about 35%
CHOP inh conf: confirmation of CHOP induction inhibitors | shares compounds with CHOP inhibitor | CHO-CHOP promoter luciferase reporter, tunicamycin-induced, luminescence | inhibition, % at 10 µM | actives 45% (n = 2,100);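 active = mean of three repeat readings of reporter signal inhibition above a set limit, cut at about 70% in these data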;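 note: 0% = tunicamycin plus vehicle and 100% = wells lacking tunicamycin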
Active calls of the source: *; . = not tested or not shown. Only a selection was taken, and hits are over-represented in it overall.

SMILES | UPR XBP1 act | Jurkat NFkB inh | CHOP inhibitor | CHOP UPR activ | 697 NFkB inh | CHOP inh conf
CCc1ccc2c(c1)C1(NN=C(c3cccc4ccccc34)S1)C(=O)N2 (centres undefined) | 7.5 | 6.4 | 104.2* | 95.2* | 10.3 | 63.4
COC(=O)c1c(NC(=O)Cc2ccccc2)sc2c1CC(C)(C)NC2(C)C | 5.0 | -18.1 | . | -0.4 | -18.8 | .
NC(=O)c1ccc(C(F)(F)F)n(Cc2c(Cl)cccc2Cl)c1=O | -0.1 | 8.4 | 101.8* | -1.3 | -45.7 | 112.1*
O=C(CNS(=O)(=O)c1c(Cl)cccc1Cl)N1CCCCCC1 | -4.7 | -14.6 | . | 1.4 | 5.9 | .
Clc1ccccc1CN(Cc1ccccc1)c1ncnc2nc[nH]c12 | -0.8 | -13.8 | 106.5* | -0.1 | -30.9 | 39.3
COc1ccc(NC(=S)NC(NC(=O)/C=C/c2ccccc2)C(Cl)(Cl)Cl)cc1 (centres undefined) | 16.6 | -6.2 | 107.0* | 17.0 | -18.5 | 121.9*
COc1ccc(C2=NOC(C)(c3nnc(-c4ccc(Cl)cc4)o3)C2)cc1 (centres undefined) | 5.8 | 2.7 | . | 0.0 | 1.1 | .
CCOC(=O)c1c(C)[nH]c(C(=O)COC(=O)c2[nH]c(C)c(C(C)=O)c2C)c1C | -2.1 | 25.4 | 97.2* | -2.2 | 13.5 | 82.7*
CCc1ccc2c(c1)C(=O)c1ccccc1C2=O | 7.1 | -73.4 | 37.0 | 4.1 | -70.6 | .
CCn1cc(C(=O)O)c(=O)c2cc(F)c(N3CCNC(C)C3)c(F)c21 (centres undefined) | . | . | -11.2 | . | . | .
Cc1nc2sc(C(N)=O)c(N)c2c2c1CCCC2 | -2.9 | -4.4 | 69.4 | -0.2 | -4.0 | .
C=CCn1c(SCC(=O)c2[nH]c(C)c(C(=O)OCC)c2C)nc2scc(-c3ccc(OC)c(OC)c3)c2c1=O | . | . | 105.6* | . | . | 50.2
O=C(N1CCCCC1)C1(S(=O)(=O)c2ccccc2)CC=CC1 | 0.2 | -12.4 | . | -1.7 | -1.9 | .
O=C1C2C3C=CC(C3=C(c3ccccc3)c3ccccc3)C2C(=O)N1CCO (centres undefined) | -0.4 | -1.1 | 0.4 | -1.6 | 13.6 | .
Cc1cc(C(=O)NC2CCCc3c2cnn3-c2ccc(C)c(C)c2)nc(C)n1 (centres undefined) | -4.9 | -3.4 | . | 0.2 | -39.3 | .
CCOC(=O)c1c(CSc2ccccc2)oc2ccc(O)cc12 | 8.5 | 5.9 | 105.5* | 0.3 | -29.2 | 14.5
CC(=O)N1N=C(c2cccs2)CC1c1cc2cc(C)ccc2nc1Cl (centres undefined) | 12.0 | 8.1 | 105.6* | -2.5 | 8.0 | -54.6
Cc1cc(O)c(NC(=S)NC(=O)c2ccc(-c3ccc(Cl)cc3)o2)cc1C | -2.7 | -13.2 | 105.2* | 1.6 | -26.7 | 113.4*
Cc1cc(C)c(S(=O)(=O)NCCn2c(C)cc3ccccc32)c(C)c1 | -3.8 | 7.2 | 101.5* | -0.1 | -16.8 | 74.8*
Cc1ccc(OCC(O)CNC2CCCC2)c(C)c1 (centres undefined) | -2.4 | 5.5 | . | -1.3 | 19.3 | .
CCOC(=O)c1c(C)[nH]c(C(=O)COC(=O)C2CC(=O)N(Cc3ccccc3)C2)c1C (centres undefined) | -0.8 | 5.9 | 101.4* | 1.5 | 5.6 | 5.5
COc1ccc(NC(=O)c2cc3cccc(OC)c3oc2=Nc2ccc(C(=O)O)cc2)cc1OC | . | . | 102.9* | . | . | 110.2*
COc1ccc(CN(Cc2cccnc2)C(=S)NCCc2ccccc2)cc1OC | -1.6 | -7.6 | -2.5 | -0.8 | 6.3 | .
O=C(O)CCN1C(=O)/C(=C/c2cn(-c3ccccc3)nc2-c2cccs2)SC1=S | -1.7 | 13.4 | 102.2* | -1.2 | 28.2 | -4.1
Cn1nnnc1Sc1ncnc2scc(-c3ccc(-c4ccccc4)cc3)c12 | 0.2 | 0.7 | . | 4.7 | 6.5 | .
SMILES | UPR XBP1 act | Jurkat NFkB inh | CHOP inhibitor | CHOP UPR activ | 697 NFkB inh | CHOP inh conf
CC(CC(=O)NCCc1ccc(Cl)cc1)S(=O)(=O)c1ccc2c(c1)NC(=O)CO2 (centres undefined) | 0.7 | 5.4 | . | 0.6 | 7.7 | .
CCOc1ccc(S(=O)(=O)Nc2ccc(F)cc2)c(C)c1C | 0.1 | 12.3 | 106.1* | -0.2 | -21.9 | 58.6
O=c1c(Cl)c(Cl)cnn1Cc1ccccc1Cl | . | . | 111.3* | . | . | 26.0
Cc1cc(C)cc(OC2CCCCC2NS(=O)(=O)c2ccccc2)c1 (centres undefined) | -0.4 | -13.9 | 99.4* | -0.9 | -38.3 | 69.9*
O=C(c1ccco1)N1CCN(C(=O)C2CC(=O)N(c3ccc(Cl)cc3)C2)CC1 (centres undefined) | 3.0 | -0.8 | . | 0.1 | -24.8 | .
Cn1cc([N+](=O)[O-])c(C(=O)Nc2cc(Oc3ccccc3)cc([N+](=O)[O-])c2)n1 | . | . | -36.5 | . | . | .
Cc1cccc(OCC(=O)Nc2nnc(-c3ccco3)s2)c1 | -0.1 | -1.6 | 35.3 | -1.9 | -1.1 | .
O=c1c(Cl)c(Cl)cnn1Cc1nnc(-c2ccc(Cl)cc2)o1 | . | . | 107.5* | . | . | 37.7
O=C(Cn1ncc(Cl)c(Cl)c1=O)N1CCN(Cc2ccccc2)CC1 | . | . | 107.2* | . | . | -168.9
COc1cccc(N(C(=O)Cn2nnc(-c3ccc(F)cc3)n2)C(C(=O)NCC2CCCO2)c2ccc(Cl)cc2)c1 (centres undefined) | 4.1 | -9.1 | 46.1 | -1.2 | 8.3 | .
CCNc1nc(-c2ccc(OC(F)F)cc2)c(C)s1 | 7.9 | -9.9 | -1.5 | 3.3 | -11.9 | .
COc1ccc(NC(=O)CN(C)C(=O)C2=NN(c3ccccc3)C(=O)CC2)cc1 | -1.4 | -12.9 | . | -2.6 | 1.3 | .
Cc1ccc(S(=O)(=O)c2nc(NN(C)C)sc2Cl)cc1 | -2.0 | -16.6 | 4.1 | 2.7 | -6.6 | .
COc1ccc(C2=CC(=O)C=CC2=O)cc1 | . | . | 103.3* | . | . | -78.7
Cc1ccc(Nc2nc(N)c([N+](=O)[O-])c(NCc3ccco3)n2)cc1 | 5.1 | -94.1 | 101.2* | 6.2 | -130.9 | 24.1
O=C1C2C3C=CC(CO)(O3)C2C(=O)N1c1ccccc1-c1ccccc1 (centres undefined) | -5.2 | 16.2 | . | 7.7 | -1.1 | -27.4
CC1C(=O)Nc2ccc(S(=O)(=O)NCCc3ccc(Cl)cc3)cc2NC1=O (centres undefined) | 0.2 | 10.6 | . | 0.8 | 9.8 | .
Cc1cc(C)c(N(C(=O)Cn2nnc3ccccc32)C(C(=O)NC(C)(C)C)c2ccsc2)c(C)c1 (centres undefined) | -5.0 | 12.8 | 49.3 | -0.6 | 15.1 | .
N#Cc1c(N)nc(-c2ccccc2)nc1-c1ccccc1 | 5.1 | 1.2 | 106.7* | 0.0 | 14.0 | 20.7
CC(C)(C)c1ccc(S(=O)(=O)NCC(=O)Nc2sc3c(c2C(N)=O)CCCC3)cc1 | -0.8 | 3.2 | 107.4* | 1.5 | 3.0 | 91.5*
